Measurements reported in ChEMBL document CHEMBL1649428, “An ABC transporter of Streptococcus pneumoniae involved in susceptibility to vancoresmycin and bacitracin” (2009).
Values after ≈ are worked out from the molar mass of the structure shown. Bridge positions count the residues as written; N and C are the ends. Square brackets hold non-standard residues; d marks the D form. Peptide text beside a SMILES is read from it. * marks the point of attachment. Ileψ(thiazoline)Cys = CC[C@H](C)[C@H](N)C1=N[C@H](C(=O)*)CS1; dOrn = NCCC[C@@H](N)C(=O)O

Columns and labels:
Format in all cases: functional
[1] = tested on: Streptococcus pneumoniae; assay: Antimicrobial activity against copY and cyl deficient Streptococcus pneumoniae VarA mutant by agar dilution method
[2] = tested on: Streptococcus pneumoniae; assay: Antimicrobial activity against kanamycin-resistant and spr0811-spr0813::aphIII deficient Streptococcus pneumoniae R6 by agar dilution method
Procedure, shortened: (§1)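 Agar dilution MIC against the strain. Vancoresmycin was tested at 0.3 to 0.8 μg/ml in 0.05 μg/ml steps, diluted from a 0.5 mg/ml methanol stock kept at −20°C. Bacitracin was tested at 0.5 to 6 μg/ml in 0.2 μg/ml steps. Pneumococci are routinely grown at 37°C. MIC is the mean of three independent experiments.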

[3] = tested on: Streptococcus pneumoniae; assay: Antimicrobial activity against Streptococcus pneumoniae VarG transformed with spr0813 C1744T mutant gene by agar dilution method; procedure, shortened: as §1
[4] = tested on: Streptococcus pneumoniae; assay: Antimicrobial activity against Streptococcus pneumoniae R6 by agar dilution method; procedure, shortened: as §1
[5] = tested on: Streptococcus pneumoniae; assay: Antimicrobial activity against Streptococcus pneumoniae R6 transformed with DNA containing spr0813 C1744T mutant gene selected after drug exposure by agar dilution method; procedure, shortened: as §1
[6] = tested on: Streptococcus pneumoniae; assay: Antimicrobial activity against Streptococcus pneumoniae R6 transformed with DNA containing spr0813 C1744T mutant gene selected after vancoresmycin exposure by agar dilution method; procedure, shortened: as §1
[7] = tested on: Streptococcus pneumoniae; assay: Antimicrobial activity against kanamycin-resistant and spr0811-spr0813::aphIII deficient Streptococcus pneumoniae VarG by agar dilution method; procedure, shortened: as §1
[8] = tested on: Streptococcus pneumoniae; assay: Antimicrobial activity against Streptococcus pneumoniae R6 transformed with DNA containing spr0813 C1744T::aphIII mutant gene selected after kanamycin exposure by agar dilution method; procedure, shortened: as §1
[9] = tested on: Streptococcus pneumoniae; assay: Antimicrobial activity against copY and cyl deficient Streptococcus pneumoniae VarE mutant by agar dilution method
[10] = tested on: Streptococcus pneumoniae; assay: Antimicrobial activity against copY and cyl deficient Streptococcus pneumoniae VarF mutant by agar dilution method

Structure (SMILES) | MIC [1] [µg/mL] | MIC [2] [µg/mL] | MIC [3] [µg/mL] | MIC [4] [µg/mL] | MIC [5] [µg/mL] | MIC [6] [µg/mL] | MIC [7] [µg/mL] | MIC [8] [µg/mL] | MIC [9] [µg/mL] | MIC [10] [µg/mL]
CC[C@H](C)[C@H](N)C1=N[C@H](C(=O)N[C@@H](CC(C)C)C(=O)N[C@H](CCC(=O)O)C(=O)N[C@H](C(=O)N[C@H]2CCCCNC(=O)[C@H](CC(N)=O)NC(=O)[C@@H](CC(=O)O)NC(=O)[C@H](Cc3cnc[nH]3)NC(=O)[C@@H](Cc3ccccc3)NC(=O)[C@H]([C@@H](C)CC)NC(=O)[C@@H](CCCN)NC2=O)[C@@H](C)CC)CS1 [BACITRACIN] ({Ileψ(thiazoline)Cys}-L[dE]IK[dOrn]I[dF]H[dD]N; lactam 4-C) | 5.2 (≈ 3.65 µM) | 1 (≈ 0.703 µM) | 1 (≈ 0.703 µM) | 4.8 (≈ 3.37 µM) | 1 (≈ 0.703 µM) | 1 (≈ 0.703 µM) | 1 (≈ 0.703 µM) | 1 (≈ 0.703 µM) | 5.2 (≈ 3.65 µM) | 5.2 (≈ 3.65 µM)
C/C(=C\CC(O)CC(O)CCC(C)C(O)C(C)C(O)CCCC(O)C(C)C(O)/C(C)=C/C(C)C(=O)/C(C)=C/C(O)C(O)CC(O)CC(OC1OC(C)C(O)C(N)C1O)C(C)CCC(O)CC(O)CCC(C)C(O)C(C)C(O)C(C)C)C(=O)C1=C(O)/C(=C/C(C)C)N(C)C1=O (centres undefined) [VANCORESMYCIN] | 0.7 (≈ 0.521 µM) | 0.4 (≈ 0.298 µM) | 0.5 (≈ 0.372 µM) | 0.4 (≈ 0.298 µM) | 0.5 (≈ 0.372 µM) | – | 0.4 (≈ 0.298 µM) | 0.5 (≈ 0.372 µM) | 0.7 (≈ 0.521 µM) | 0.65 (≈ 0.484 µM)
